Assay results from article PMC4497517 (Proteins, 2009).
“Also recorded” adds a separate entry of the source. Where a SMILES comes first, the peptide text is derived from it.

How the values were obtained:
[1] = molecular target: T1, cdk2/cyclin E complex (Homo sapiens, UniProt P24941); test: Phosphorylation of RNAPII CTD; format: biochemical
Summary of the method: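 C81 cell lysate was fractionated on Superose 6 size exclusion, and cdk2 fractions 28–32 were pooled with test peptide (0.01, 0.1, 1, 10 μM). Cyclin E was immunoprecipitated overnight at 4°C (1 μg antibody, ~100 ng active cdk2/cyclin E), captured on protein A/G beads and washed. Kinase reaction: 20 μl, 1 hr, 37°C, GST-CTD substrate, (γ-32P) ATP. Products run on 4–20% Tris-glycine gel, dried, 32P bands counted by phosphorimager.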

[2] = tested on: cdk2 Y180A; details: cited from earlier work
[3] = molecular target: T1, cdk2/cyclin E complex; details: cited from earlier work
[4] = tested on: cdk2 R126A; details: alanine mutation experiment; cited from earlier work
[5] = tested on: RNA polymerase II (RNAPII) serine 5; details: by disrupting cdk2/cyclin E complex formation; cited from earlier work
[6] = tested on: cdk2 K178A; details: cited from earlier work
[7] = tested on: cdk2; details: cited from earlier work

| Compound | IC50 [1] | Binding affinity to mutant [2] | Disruption of cdk2/cyclin E complex [3] | Effect of R126A mutation on peptide binding [4] | Inhibition of phosphorylation of serine 5 of RNAPII [5] | Binding affinity to mutant [6] | Interaction with cdk2 [7] |
| --- | --- | --- | --- | --- | --- | --- | --- |
| CC(C)C[C@H](NC(=O)[C@H](C)NC(=O)[C@H](C)NC(=O)[C@@H](N)CC(C)C)C(=O)N[C@@H](CO)C(=O)O [LAALS] (H-LAALS-OH) | 4.26 µM | – | – | – | – | – | – |
| TAALS | – | dramatic reduction in their binding affinity | disrupts the cdk2/cyclin E complex; also recorded: succeeded in partially breaking the cdk2/cyclin E complex | does not participate significantly in the peptide binding; also recorded: does not affect the binding of peptide TAALS | inhibits the phosphorylation of serine 5 of RNA polymerase II (RNAPII) | dramatic reduction in their binding affinity | interacts directly with cdk2 |
